Laboratory results: ChEMBL document CHEMBL1143851, “Antimicrobial susceptibilities of Peptostreptococcus anaerobius and the newly described Peptostreptococcus stomatis isolated from various human sources” (2007)
In brackets after ≈: the same amount, converted by molar mass.

How the values were obtained:
[1] = tested on: Peptostreptococcus stomatis; experiment: Antibacterial activity against Peptostreptococcus stomatis; format: functional
In short: (§1)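 Clinical isolates (1985–2005) revived from −70°C stocks and subcultured on brucella blood agar. Etest MICs: 48-h anaerobic growth on prereduced brucella and fastidious anaerobe agars (5% defibrinated sheep blood, hemin, vitamin K1) suspended in 0.9% NaCl to 1–2 McFarland, spread on fresh plates of both media; incubated anaerobically at 37°C for 48 h (72 h for slow growers).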

[2] = tested on: Peptostreptococcus anaerobius; experiment: Antibacterial activity against Peptostreptococcus anaerobius; format: functional; in short: as §1

Compound	MIC50 [1] [µg/mL]	MIC90 [1] [µg/mL]	MIC50 [2] [µg/mL]	MIC90 [2] [µg/mL]
Cc1ncc([N+](=O)[O-])n1CCO [METRONIDAZOLE]	< 0.016	0.047 (≈ 0.275 µM)	0.094 (≈ 0.549 µM)	0.19 (≈ 1.11 µM)
CC[C@H]1OC(=O)[C@H](C)[C@@H](O[C@H]2C[C@@](C)(OC)[C@@H](O)[C@H](C)O2)[C@H](C)[C@@H](O[C@@H]2O[C@H](C)C[C@H](N(C)C)[C@H]2O)[C@](C)(O)C[C@@H](C)CN(C)[C@H](C)[C@@H](O)[C@]1(C)O [AZITHROMYCIN]	0.19 (≈ 0.254 µM)	0.75 (≈ 1 µM)	0.5 (≈ 0.668 µM)	1 (≈ 1.34 µM)
CO[C@@]1(NC(=O)Cc2cccs2)C(=O)N2C(C(=O)O)=C(COC(N)=O)CS[C@@H]21 [CEFOXITIN]	0.064 (≈ 0.15 µM)	0.38 (≈ 0.889 µM)	0.38 (≈ 0.889 µM)	0.75 (≈ 1.75 µM)
C[C@@H](O)[C@H]1C(=O)N2C(C(=O)O)=C(S[C@@H]3CN[C@H](C(=O)Nc4cccc(C(=O)O)c4)C3)[C@H](C)[C@H]12 [ERTAPENEM]	0.047 (≈ 0.0988 µM)	0.19 (≈ 0.4 µM)	0.25 (≈ 0.526 µM)	0.38 (≈ 0.799 µM)
CC1(C)S[C@@H]2[C@H](NC(=O)[C@H](N)c3ccc(O)cc3)C(=O)N2[C@H]1C(=O)O [AMOXICILLIN]	< 0.016	0.094 (≈ 0.257 µM)	0.125 (≈ 0.342 µM)	0.38 (≈ 1.04 µM)
COc1c(N2C[C@@H]3CCCN[C@@H]3C2)c(F)cc2c(=O)c(C(=O)O)cn(C3CC3)c12 [MOXIFLOXACIN]	0.094 (≈ 0.234 µM)	0.125 (≈ 0.311 µM)	0.125 (≈ 0.311 µM)	0.125 (≈ 0.311 µM)
CCC[C@@H]1C[C@@H](C(=O)N[C@@H]([C@H]2O[C@H](SC)[C@H](O)[C@@H](O)[C@H]2O)[C@H](C)Cl)N(C)C1 [CLINDAMYCIN]	< 0.016	0.016 (≈ 0.0376 µM)	0.19 (≈ 0.447 µM)	0.75 (≈ 1.76 µM)
